Activity calls are given as the source filed them. The calls are words filed in the database; no cut-off is given here.
Assays:
[1] = test system: SMB; assay: Antiprion activity against Scrapie prion protein-mediated scrapie in mouse SMB cells assessed as remaining PrP-Sc level at 20 uM after 5 days by Bradford assay relative to control; format: cell-based
Summary of the method: (§1)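 SMB scrapie-infected mouse cells, non-neuronal, in medium 199 with 10% newborn calf and 5% fetal calf serum, seeded at 3 × 10⁴ cells/well and attached for 24 h. Compound DMSO stocks were diluted via HBSS into medium and applied for 5 days. Lysates of ~30-40 μg protein/well were dot-blotted, digested with proteinase K at 75 μg mL⁻¹ (1 h, 37 °C) and denatured in 1.8 M guanidine thiocyanate. Read-out was %PrP^Sc versus DMSO-only control, in triplicate.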

[2] = Antiprion activity against Scrapie prion protein-mediated scrapie in mouse SMB cells assessed as remaining PrP-Sc level after 5 days by Bradford assay; format: cell-based; conditions: 120 h
Summary of the method: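 Same SMB dot-blot protocol with 5-day exposure. Compounds were rescreened over a range of concentrations to fit an EC₅₀ from dose-response curves. Each determination was run in triplicate, in at least two independent experiments. PrP^Sc was measured relative to an untreated DMSO-only control.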

[3] = test system: SMB; assay: Antiprion activity against Scrapie prion protein-mediated scrapie in mouse SMB cells assessed as remaining PrP-Sc level at 1 uM after 5 days by Bradford assay relative to control; format: cell-based
Summary of the method: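 Compound DMSO stocks were diluted via HBSS into medium and applied for 5 days. Lysates of ~30-40 μg protein/well were dot-blotted, digested with proteinase K at 75 μg mL⁻¹ (1 h, 37 °C) and denatured in 1.8 M guanidine thiocyanate. Read-out was %PrP^Sc versus DMSO-only control, in triplicate.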

[4] = target: Major prion protein (Homo sapiens) (UniProt P04156); assay: Binding affinity to human PrP up to 40 uM by surface plasmon resonance assay
[5] = target: Major prion protein (Mus musculus) (UniProt P04925); assay: Binding affinity to mouse PrP up to 40 uM by surface plasmon resonance assay
[6] = Cytotoxicity against mouse SMB cells at 20 uM after 5 days by MTT assay; format: cell-based; conditions: 120 h
Summary of the method: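 SMB cells were seeded at 3 × 10⁴ cells/well and attached for 24 h. Compound was added from DMSO stock diluted through HBSS into the medium, and cells were exposed for 5 days. Viability was read by MTT assay following the standard reagent protocol.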

[7] = test system: SMB; assay: Antiprion activity against Scrapie prion protein-mediated scrapie in mouse SMB cells assessed as remaining PrP-Sc level at 10 uM after 5 days by Bradford assay relative to control; format: cell-based; summary of the method: as §1

Chain of Major prion protein (Mus musculus) (P04925 whole entry): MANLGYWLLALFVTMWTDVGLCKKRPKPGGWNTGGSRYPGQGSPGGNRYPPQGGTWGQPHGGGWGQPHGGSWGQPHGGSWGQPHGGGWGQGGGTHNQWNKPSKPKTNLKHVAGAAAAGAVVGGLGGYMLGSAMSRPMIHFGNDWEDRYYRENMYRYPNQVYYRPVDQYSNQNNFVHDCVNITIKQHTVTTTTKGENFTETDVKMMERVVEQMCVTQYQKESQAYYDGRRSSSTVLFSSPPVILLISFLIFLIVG

Cc1[nH]c2ccccc2c1C(=O)C(=O)Nc1cccc(CO)c1
Remaining PrP-Sc level [1]: 80.8%

O=C(Nc1ccc(-n2cccn2)cc1)C(=O)c1c[nH]c2ccccc12
EC50 [2]: 1 nM
Activity [3]: 7%

O=C(Nc1ccc(O)cc1)C(=O)c1c[nH]c2ccccc12
EC50 [2]: 240 nM
Activity [4]: inactive
Activity [5]: inactive
Activity [3]: 17.8%

O=C(Nc1ccc(OC(F)(F)F)cc1)C(=O)c1c[nH]c2ccccc12
EC50 [2]: 380 nM
Activity [3]: 6.7%

Cc1ccc(NC(=O)C(=O)c2c[nH]c3ccccc23)cc1C
EC50 [2]: 1200 nM
Activity [3]: 48.7%

O=C(C(=O)N1CCCCC1)c1c[nH]c2ccccc12
Remaining PrP-Sc level [1]: 112%

Cc1[nH]c2ccccc2c1C(=O)C(=O)NCc1ccco1
Remaining PrP-Sc level [1]: 83%
Activity [6]: Toxic

CCOc1ccc(CNC(=O)C(=O)c2c[nH]c3ccccc23)cc1
EC50 [2]: 60 nM
Activity [3]: 6.5%

O=C(Nc1cccc(-c2cnco2)c1)C(=O)c1c[nH]c2ccccc12
EC50 [2]: 530 nM
Remaining PrP-Sc level [7]: 16.8%

Cn1cc(C(=O)C(=O)Nc2ccc(O)cc2)c2ccccc21
EC50 [2]: 3770 nM
Remaining PrP-Sc level [7]: 47.3%

Cc1[nH]c2ccccc2c1C(=O)C(=O)Nc1cccc2ccccc12
Remaining PrP-Sc level [1]: 96.3%

COc1ccccc1NC(=O)C(=O)c1c[nH]c2ccccc12
Remaining PrP-Sc level [7]: 140%
Activity [6]: Toxic

Cc1[nH]c2ccccc2c1C(=O)C(=O)Nc1ccc(O)cc1
Remaining PrP-Sc level [1]: 83.1%

Cn1cc(C(=O)C(=O)Nc2cccc3ccccc23)c2ccccc21
Remaining PrP-Sc level [1]: 121%

Cc1ccc(NC(=O)C(=O)c2c[nH]c3ccccc23)cc1
EC50 [2]: 130 nM
Activity [3]: 4.1%

Cn1cc(C(=O)C(=O)Nc2cccc(F)c2)c2ccccc21
Remaining PrP-Sc level [1]: 11.6%

O=C(Nc1cccnc1)C(=O)c1c[nH]c2ccccc12
EC50 [2]: 1660 nM
Remaining PrP-Sc level [7]: 8%

O=C(Nc1cccc2c(O)cccc12)C(=O)c1c[nH]c2ccccc12
Remaining PrP-Sc level [1]: 101%

COc1cc(NC(=O)C(=O)c2c[nH]c3ccccc23)cc(OC)c1OC
Remaining PrP-Sc level [1]: 143%

O=C(Nc1cccc(Oc2ccccc2)c1)C(=O)c1c[nH]c2ccccc12
Remaining PrP-Sc level [1]: 98.3%

O=C(Nc1ccc(-n2cccc2)cc1)C(=O)c1c[nH]c2ccccc12
EC50 [2]: 6 nM
Activity [3]: 17.1%

O=C(Nc1cccc2ccc(O)cc12)C(=O)c1c[nH]c2ccccc12
Remaining PrP-Sc level [1]: 115%

Cn1cc(C(=O)C(=O)NCc2ccco2)c2ccccc21
Remaining PrP-Sc level [1]: 109%

COc1cccc(CNC(=O)C(=O)c2c[nH]c3ccccc23)c1
Remaining PrP-Sc level [1]: 104%

Cc1[nH]c2ccccc2c1C(=O)C(=O)Nc1cccc(F)c1
Remaining PrP-Sc level [1]: 64%

Cn1cc(C(=O)C(=O)Nc2cccc3c(O)cccc23)c2ccccc21
Remaining PrP-Sc level [1]: 114%

Cn1cc(C(=O)C(=O)Nc2cnc3ccccc3c2)c2ccccc21
Remaining PrP-Sc level [1]: 102%
Activity [6]: Toxic

Cn1cc(C(=O)C(=O)N2CCOCC2)c2ccccc21
Remaining PrP-Sc level [1]: 100%

Cn1cc(C(=O)C(=O)N2CCCCC2)c2ccccc21
Remaining PrP-Sc level [7]: 131%
Activity [6]: Toxic

COc1cc(NC(=O)C(=O)c2cn(C)c3ccccc23)ncn1
Remaining PrP-Sc level [7]: 86.4%

COc1cc(NC(=O)C(=O)c2c[nH]c3ccccc23)ncn1
EC50 [2]: 680 nM
Activity [3]: 23%

Cc1[nH]c2ccccc2c1C(=O)C(=O)Nc1cccc(C#N)c1
Remaining PrP-Sc level [1]: 78.5%

Cc1[nH]c2ccccc2c1C(=O)C(=O)Nc1ccccc1
Remaining PrP-Sc level [7]: 41.6%

O=C(Nc1cccc(CO)c1)C(=O)c1c[nH]c2ccccc12
EC50 [2]: 14800 nM
Remaining PrP-Sc level [7]: 17.6%

CN(C)c1ccc(NC(=O)C(=O)c2c[nH]c3ccccc23)cc1
EC50 [2]: 26 nM
Activity [3]: 7.2%

O=C(Nc1ccc(Cl)cc1)C(=O)c1c[nH]c2ccccc12
EC50 [2]: 65 nM
Activity [3]: 5.9%

Cn1cc(C(=O)C(=O)NCc2ccccc2)c2ccccc21
Remaining PrP-Sc level [7]: 148%

COc1ccc(CNC(=O)C(=O)c2c[nH]c3ccccc23)cc1
Remaining PrP-Sc level [1]: 104%

O=C(Nc1ccc(F)c(F)c1)C(=O)c1c[nH]c2ccccc12
EC50 [2]: 320 nM
Activity [3]: 1.4%

O=C(Nc1cccc2ccccc12)C(=O)c1c[nH]c2ccccc12
Remaining PrP-Sc level [1]: 135%

O=C(Nc1ccccc1Cl)C(=O)c1c[nH]c2ccccc12
Remaining PrP-Sc level [1]: 85.4%

CC(=O)c1cccc(NC(=O)C(=O)c2c[nH]c3ccccc23)c1
Remaining PrP-Sc level [7]: 98.8%

Cc1[nH]c2ccccc2c1C(=O)C(=O)Nc1cnc2ccccc2c1
Remaining PrP-Sc level [1]: 87.6%
Activity [6]: Toxic

CCc1cccc(NC(=O)C(=O)c2c(C)[nH]c3ccccc23)c1
Remaining PrP-Sc level [1]: 78.8%

O=C(Nc1cccc(Cl)c1)C(=O)c1c[nH]c2ccccc12
EC50 [2]: 1510 nM
Remaining PrP-Sc level [7]: 40%

COc1cccc(NC(=O)C(=O)c2c(C)[nH]c3ccccc23)c1
Remaining PrP-Sc level [1]: 133%

Cc1[nH]c2ccccc2c1C(=O)C(=O)Nc1cccc(Oc2ccccc2)c1
Remaining PrP-Sc level [7]: 103%

COc1ccc(CNC(=O)C(=O)c2c[nH]c3ccccc23)cc1OC
EC50 [2]: 520 nM
Activity [3]: 19.3%

CCCCNC(=O)C(=O)c1cn(C)c2ccccc12
Remaining PrP-Sc level [1]: 124%

CCc1cccc(NC(=O)C(=O)c2c[nH]c3ccccc23)c1
EC50 [2]: 12100 nM
Remaining PrP-Sc level [7]: 37.9%

O=C(NC1CCCCC1)C(=O)c1c[nH]c2ccccc12
Remaining PrP-Sc level [1]: 83.1%

Cc1[nH]c2ccccc2c1C(=O)C(=O)N1CCOCC1
Remaining PrP-Sc level [1]: 81.9%

Cc1csc(NC(=O)C(=O)c2c[nH]c3ccccc23)n1
Remaining PrP-Sc level [7]: 105%

O=C(Nc1ccc(C(F)(F)F)cc1)C(=O)c1c[nH]c2ccccc12
EC50 [2]: 290 nM
Activity [3]: 6.1%

Cc1[nH]c2ccccc2c1C(=O)C(=O)NCc1cccnc1
Remaining PrP-Sc level [1]: 73.7%

O=C(C(=O)N1CCOCC1)c1c[nH]c2ccccc12
Remaining PrP-Sc level [1]: 80.3%

CSc1ccc(CNC(=O)C(=O)c2c[nH]c3ccccc23)cc1
EC50 [2]: 40 nM
Activity [3]: 5.6%

Cc1[nH]c2ccccc2c1C(=O)C(=O)NC1CCCCC1
Remaining PrP-Sc level [1]: 102%
Activity [6]: Toxic

Cc1[nH]c2ccccc2c1C(=O)C(=O)Nc1cccc2c(O)cccc12
Activity [6]: Toxic

N#Cc1cccc(NC(=O)C(=O)c2c[nH]c3ccccc23)c1
Remaining PrP-Sc level [1]: 70.1%

Cn1cc(C(=O)C(=O)Nc2cccc(C#N)c2)c2ccccc21
Remaining PrP-Sc level [1]: 91.2%
Activity [6]: Toxic

COc1cccc(NC(=O)C(=O)c2cn(C)c3ccccc23)c1
EC50 [2]: 4730 nM
Remaining PrP-Sc level [1]: 61.8%

O=C(NCc1ccc(Oc2ccccc2)cc1)C(=O)c1c[nH]c2ccccc12
EC50 [2]: 1030 nM
Remaining PrP-Sc level [7]: 17.5%

O=C(NCc1cccnc1)C(=O)c1c[nH]c2ccccc12
Remaining PrP-Sc level [1]: 107%

O=C(Nc1ccc(-c2cnco2)cc1)C(=O)c1c[nH]c2ccccc12
EC50 [2]: 19 nM
Activity [3]: 16.8%

O=C(Nc1cc(F)c(F)c(F)c1)C(=O)c1c[nH]c2ccccc12
Remaining PrP-Sc level [1]: 62.5%

Cn1cc(C(=O)C(=O)Nc2ccccc2)c2ccccc21
EC50 [2]: 6900 nM
Remaining PrP-Sc level [1]: 81.4%

Cn1cc(C(=O)C(=O)Nc2cccc(Oc3ccccc3)c2)c2ccccc21
Remaining PrP-Sc level [7]: 169%
Activity [6]: Toxic

CC(=O)c1cccc(NC(=O)C(=O)c2cn(C)c3ccccc23)c1
Remaining PrP-Sc level [1]: 157%

COc1cc(NC(=O)C(=O)c2c(C)[nH]c3ccccc23)ncn1
Remaining PrP-Sc level [1]: 69.7%

COc1ccc(NC(=O)C(=O)c2c[nH]c3ccccc23)cn1
EC50 [2]: 120 nM
Activity [3]: 4.9%

O=C(NCc1ccco1)C(=O)c1c[nH]c2ccccc12
Remaining PrP-Sc level [1]: 95.2%

Cc1ccccc1NC(=O)C(=O)c1c[nH]c2ccccc12
Remaining PrP-Sc level [1]: 93.8%

C=CCNC(=O)C(=O)c1c[nH]c2ccccc12
Remaining PrP-Sc level [1]: 158%

Cn1cc(C(=O)C(=O)NCc2cccnc2)c2ccccc21
Remaining PrP-Sc level [7]: 117%

COc1ccc(NC(=O)C(=O)c2c(C)[nH]c3ccccc23)cc1
Remaining PrP-Sc level [1]: 72.4%

Cc1cccc(NC(=O)C(=O)c2c[nH]c3ccccc23)c1
EC50 [2]: 6350 nM
Remaining PrP-Sc level [7]: 21.7%

O=C(Nc1ccc(F)cc1)C(=O)c1c[nH]c2ccccc12
EC50 [2]: 64 nM
Activity [3]: 10.3%

COc1ccc(NC(=O)C(=O)c2cn(C)c3ccccc23)cc1
EC50 [2]: 68 nM
Activity [3]: 11.6%

CCc1cccc(NC(=O)C(=O)c2cn(C)c3ccccc23)c1
Remaining PrP-Sc level [1]: 132%

CC(=O)c1cccc(NC(=O)C(=O)c2c(C)[nH]c3ccccc23)c1
Remaining PrP-Sc level [1]: 84.4%

O=C(NCc1ccccc1)C(=O)c1c[nH]c2ccccc12
Remaining PrP-Sc level [1]: 90%

Cn1cc(C(=O)C(=O)Nc2cccc(CO)c2)c2ccccc21
Remaining PrP-Sc level [1]: 137%

O=C(Nc1cccc(O)c1)C(=O)c1c[nH]c2ccccc12
EC50 [2]: 820 nM
Activity [3]: 52.4%

COc1cc(NC(=O)C(=O)c2c[nH]c3ccccc23)cc(OC)c1
Remaining PrP-Sc level [1]: 75.4%

CCCCNC(=O)C(=O)c1c[nH]c2ccccc12
Remaining PrP-Sc level [1]: 80.8%
